Experimental data as given in paper PMC5910468 (Advances in Therapy, 2018).
Where two headings read alike, the source gives them in different places.

Columns and labels:
[1] = type: in vivo, human; details: for AUC0–168h,sema,SS estimated race ratio [95% CI] (Japanese/Caucasian) / Cmax,sema,SS estimated race ratio [95% CI] (Japanese/Caucasian): steady state
In short: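 Healthy Japanese or Caucasian men, s.c. once weekly with stepwise escalation from 0.25 mg. Plasma drug measured by validated LC–MS/MS. Dense sampling 0–168 h after first dose and 0–840 h after last dose (day 84), with pre-dose troughs from day 7 to 84. AUC0–168h by linear trapezoidal method at actual times. Racc,DC = (AUC_SS/last dose)/(AUC_SD/first dose). Log values fitted by linear normal model (race, dose, race×dose) and back-transformed to ratios with 95% CI.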

[2] = type: in vivo, human; details: for Gastrointestinal disorders, proportion of subjects / Adverse events, proportion of subjects: 8 subjects
In short: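 Double-blind, placebo-controlled, 13 weeks of once-weekly s.c. dosing plus 5 weeks of follow-up. Monitored adverse events, hypoglycemic episodes, vital signs, ECG and physical examination. Laboratory tests covered hematology, biochemistry, calcitonin and urinalysis, and anti-drug antibodies were measured at follow-up. Every randomized subject given at least one dose was included in the safety analysis.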

[3] = Pulse rate change from baseline to end of treatment; type: in vivo, human
[4] = Anti-semaglutide antibodies; type: in vivo, human; details: both populations, 0.5 and 1.0 mg, at follow-up
[5] = semaglutide; cited from earlier work
[6] = SUSTAIN 6, no change with placebo, cited from earlier work
[7] = semaglutide 0.5 mg s.c. once weekly
[8] = semaglutide 1.0 mg s.c. once weekly
[9] = Japanese subjects, 0.5 mg, placebo 16.7%
[10] = Japanese subjects, 1.0 mg, placebo 16.7%

Dose-corrected accumulation ratio ([1]; overall statement, once-weekly dosing, both races and doses): approximately 2
Racc,DC,sema estimated race ratio [95% CI] (Japanese/Caucasian) ([1]; semaglutide 0.5 mg): 0.87 [0.78; 0.96]
AUC0–168h,sema,SS estimated race ratio [95% CI] (Japanese/Caucasian) [1, 7]: 1.06 [0.92; 1.23]
Cmax,sema,SS estimated race ratio [95% CI] (Japanese/Caucasian) [1, 7]: 1.06 [0.91; 1.23]
Racc,DC,sema estimated race ratio [95% CI] (Japanese/Caucasian) ([1]; semaglutide 1.0 mg): 0.90 [0.82; 1.00]
AUC0–168h,sema,SS estimated race ratio [95% CI] (Japanese/Caucasian) [1, 8]: 0.99 [0.85; 1.16]
Cmax,sema,SS estimated race ratio [95% CI] (Japanese/Caucasian) [1, 8]: 1.02 [0.87; 1.19]
Gastrointestinal disorders, proportion of subjects ([2]; Caucasian subjects, 0.5 mg, placebo 0.0%): 25.0%
Gastrointestinal disorders, proportion of subjects ([2]; Caucasian subjects, 1.0 mg, placebo 0.0%): 25.0%
Gastrointestinal disorders, proportion of subjects [2, 9]: 62.5%
Gastrointestinal disorders, proportion of subjects [2, 10]: 37.5%
Biochemistry parameters, including amylase, lipase and calcitonin ([2]; any of the treatment or race groups): No noticeable trends
Hypoglycemic events ([2]; both populations, 0.5 and 1.0 mg, during the trial): No hypoglycemic events were reported
Pulse rate increase from baseline to end of treatment ([3]; Caucasian subjects, 0.5 mg, placebo 2.8 bpm): 14.6 bpm
Pulse rate increase from baseline to end of treatment ([3]; Caucasian subjects, 1.0 mg, placebo 2.8 bpm): 10.5 bpm
Pulse rate increase from baseline to end of treatment ([3]; Japanese subjects, 0.5 mg, placebo decrease of 0.5 bpm): 8.5 bpm
Pulse rate increase from baseline to end of treatment ([3]; Japanese subjects, 1.0 mg, placebo decrease of 0.5 bpm): 10.4 bpm
Compound: CC[C@H](C)[C@H](NC(=O)[C@H](Cc1ccccc1)NC(=O)[C@H](CCC(=O)O)NC(=O)[C@H](CCCCNC(=O)COCCOCCNC(=O)COCCOCCNC(=O)CC[C@H](NC(=O)CCCCCCCCCCCCCCCCC(=O)O)C(=O)O)NC(=O)[C@H](C)NC(=O)[C@H](C)NC(=O)[C@H](CCC(N)=O)NC(=O)CNC(=O)[C@H](CCC(=O)O)NC(=O)[C@H](CC(C)C)NC(=O)[C@H](Cc1ccc(O)cc1)NC(=O)[C@H](CO)NC(=O)[C@H](CO)NC(=O)[C@@H](NC(=O)[C@H](CC(=O)O)NC(=O)[C@H](CO)NC(=O)[C@@H](NC(=O)[C@H](Cc1ccccc1)NC(=O)[C@@H](NC(=O)CNC(=O)[C@H](CCC(=O)O)NC(=O)C(C)(C)NC(=O)[C@@H](N)Cc1cnc[nH]1)[C@@H](C)O)[C@@H](C)O)C(C)C)C(=O)N[C@@H](C)C(=O)N[C@@H](Cc1c[nH]c2ccccc12)C(=O)N[C@@H](CC(C)C)C(=O)N[C@H](C(=O)N[C@@H](CCCNC(=N)N)C(=O)NCC(=O)N[C@@H](CCCNC(=N)N)C(=O)NCC(=O)O)C(C)C [Semaglutide]
Adverse events, proportion of subjects ([2]; Caucasian subjects, 0.5 mg, placebo 33.3%): 50.0%
Adverse events, proportion of subjects ([2]; Caucasian subjects, 1.0 mg, placebo 33.3%): 62.5%
Adverse events, proportion of subjects [2, 9]: 75.0%
Adverse events, proportion of subjects [2, 10]: 62.5%
ECG readings or physical examinations ([2]; both populations, 0.5 and 1.0 mg): no clinically significant abnormalities
Severity of adverse events ([2]; both populations, 0.5 and 1.0 mg, none were severe): mild to moderate
Development of anti-semaglutide antibodies [4]: No subjects developed anti-semaglutide antibodies
Half-life (t1/2) [5]: ~ 1 week
Mean pulse rate increase ([6]; semaglutide 0.5 mg): 2.1 bpm
Mean pulse rate increase ([6]; semaglutide 1.0 mg): 2.4 bpm
